In the RNAGym collection of RNA variant scans (doi:10.1126/science.aae0568) one finds yeast fitness data, which are given here for 167 variants.

Fewer inactive variants are shown than the library holds.

B1: tRNA (parent)
chain: GUUCCGUUGGCGUAAUGGUAACGCGUCUCCCUCCUAAGGAGAAGACUGCGGGUUCGAGUCCCGUACGGAACG

The variants in this series derive from B1. In words: yeast fitness relative to wild type (ratio to wild type); higher = fitter; tRNA-Arg(CCU), competitive growth, 37 C, YPD. An outline of the steps: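 For this measurement, the tRNA-Arg(CCU) gene was varied by chemical synthesis at a 3% per-site mutation rate across 69 sites, and each variant was placed at the native genomic locus in Saccharomyces cerevisiae. The pooled strains went through a 24-hour competition in YPD at 37°C in six parallel replicates, with amplicons from start and end populations read by 100-nucleotide paired-end sequencing. Darwinian fitness relative to wild type followed from the change in each genotype's frequency. Genotypes needed ≥ 100 starting reads, and estimates < 0.5 were set to 0.5.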
For the variant U35C G41A A70G, the yeast fitness came to 0.689.
Regarding C34U A45C G52A A65G, the yeast fitness was 0.688.
Then C34G G67C, with 0.604.
Consider U35C C46U C55G, for which the yeast fitness turned out to be 0.507.
Then U35A A45G, with 0.759.
Turning to C34U G58C G63A A70C, the yeast fitness was ≤ 0.5.
U35C A45C C49A: the yeast fitness is ≤ 0.5.
As for U35C A40C C61G, the yeast fitness is ≤ 0.5.
Regarding U35C G41A, the yeast fitness turned out to be 0.882.
In the case of C34G C55A C66U, the yeast fitness is ≤ 0.5.
Consider U35C G52C, for which the yeast fitness was ≤ 0.5.
As for C34G G52C C60G, the figure is ≤ 0.5.
With U35A C61U, the yeast fitness worked out at 0.765.
As for C34U U35G G38A C62U A65C, the yeast fitness was ≤ 0.5.
On to U35C A42C A43G G48A, for which the yeast fitness came out at 0.576.
On to C34U U47G G58C, for which the yeast fitness amounted to 0.518.
On to U35G C46U, for which the yeast fitness turned out to be 0.628.
In the case of U35A G52A U59C C66A G67A, the yeast fitness was ≤ 0.5.
As to U35A G68U, the yeast fitness turned out to be 0.6.
Regarding U35C G38A, the yeast fitness turned out to be 0.891.
As to U35C U54G, the yeast fitness was 0.552.
As for U35C U54A, the figure is ≤ 0.5; as for U35C G44A C46G G50C U53A, 0.583; as for C34U C46A C62U, 0.682.
As for U35C A42C G52C U53C G68U, the figure is ≤ 0.5; as for C34G U35G G39A, 0.593; as for C34U C60G A70C, ≤ 0.5.
U35C A36C A40U C61G A69C A70C: the yeast fitness was ≤ 0.5.
Then U35A A40U A42U C55G, with ≤ 0.5.
As for C34U G38C C55A U64C, the yeast fitness was ≤ 0.5.
Take C34U A37G C62A: the yeast fitness was ≤ 0.5.
Then U35C C55A A69U, with ≤ 0.5; and U35C C46G, with 0.906.
U35C C46U: the yeast fitness was found to be 0.938.
As for U35A A36G A40U A42U C55G, the figure is ≤ 0.5; as for U35C G51C C55U, ≤ 0.5; as for C34U C55U C60A, ≤ 0.5.
As for C34U A65C G67C, the figure is ≤ 0.5.
In the case of C34U U47A C66U, the yeast fitness was ≤ 0.5.
As for C34U A37U, the figure is 0.535.
In the case of C34U C55A C62U C66U, the yeast fitness is ≤ 0.5.
As for U35C U59C A69U, the figure is 0.749; as for C34G G38C G68C, 0.582.
For the variant C34U A40U, the yeast fitness turned out to be 0.632.
Regarding C34U A40G, the yeast fitness stood at 0.729.
Then U35G A65G, with 0.573; and C34U U53C C55U, with ≤ 0.5.
As to C34G C55A, the yeast fitness was ≤ 0.5.
Regarding C34U G44A C49A G56C C62A A65C, the yeast fitness is ≤ 0.5.
Consider C34U C66U A69U, for which the yeast fitness was ≤ 0.5.
As for U35G A69U, the figure is 0.769; as for C34U G38A C61G, ≤ 0.5; as for C34G G39A A70C, ≤ 0.5.
Then U35C C61A, with ≤ 0.5; and U35C C61U, with 0.968.
For U35A G50A A69U, the yeast fitness came out at 0.621.
Then U35A A36U A57G, with ≤ 0.5; and U35A G56A, with 0.817.
In the case of U35C C49U C66U, the yeast fitness is 0.681.
Take U35G G52C G63A: the yeast fitness amounted to 0.551.
As for U35G A45G, the figure is 0.669; as for C34U U47A, 0.621.
On to C34U U47C, for which the yeast fitness was 0.67.
In the case of C34U G41A C49G, the yeast fitness was 0.535.
As for C34U A37U A45U A57G C61U, the figure is ≤ 0.5; as for U35G C55G C62U, ≤ 0.5.
As for C34U G52A U54A C66U A69C, the figure is ≤ 0.5; as for C34U A37C G63A, ≤ 0.5.
For the variant U35A C60G C62G, the yeast fitness is ≤ 0.5.
For the variant C34G G48C U59C, the yeast fitness worked out at 0.712.
Then C34G U35G A40U A42G C61G, with ≤ 0.5; and C34U G68U A69C, with ≤ 0.5; and C34U G39A U47C G56A, with ≤ 0.5.
As for U35C A37C, the figure is 0.817; as for C34U C49A A69C, ≤ 0.5.
Take C34U C62A C66U: the yeast fitness is ≤ 0.5.
Then U35C A45G C49G G56A A65C, with ≤ 0.5.
For the variant U35G A57G, the yeast fitness came out at 0.698.
For the variant U35C C49U G63C, the yeast fitness came to 0.548.
Regarding U35A G51C A57U, the yeast fitness stood at 0.539.
On to U35A A57C, for which the yeast fitness was ≤ 0.5.
Consider U35C A42G, for which the yeast fitness amounted to 0.761.
Regarding U35C A36C A40U C61G, the yeast fitness was ≤ 0.5.
Then C34G G48A, with 0.662.
As to C34G G39C U53G G56A, the yeast fitness is ≤ 0.5.
As to C34G C55G U59C C60U G67U, the yeast fitness came to 0.555.
As for C34U G44C G56A, the figure is ≤ 0.5; as for C34G C61A, 0.613.
Take U35G A43G C46U: the yeast fitness worked out at 0.702.
For C34U C55G G63A, the yeast fitness is ≤ 0.5.
Take C34G C46U C49U: the yeast fitness is ≤ 0.5.
As for U35C A43G U54C, the yeast fitness is ≤ 0.5.
In the case of U35A C46A C49G G52A C60U A69G, the yeast fitness was ≤ 0.5.
For the variant U35A A36G, the yeast fitness is 0.65.
Turning to C34U U47A A70U, the yeast fitness was determined as 0.534.
As for C34G G48C C62U C66G, the figure is ≤ 0.5.
With C34U U53C A69C, the yeast fitness is ≤ 0.5.
As for C34G C49A U59G, the yeast fitness amounted to 0.547.
Consider U35A C49G G58A C60A, for which the yeast fitness was ≤ 0.5.
Turning to U35C G56A, the yeast fitness came out at 0.735.
On to U35C G58A, for which the yeast fitness came out at 0.77.
As for U35C U47G C62U A65U, the yeast fitness was ≤ 0.5.
In the case of C34G G68C, the yeast fitness amounted to 0.603.
Turning to C34G G68A, the yeast fitness is 0.586.
In the case of C34U U35C A45G U54A, the yeast fitness was 0.704.
For the variant C34U C49U C55U, the yeast fitness was ≤ 0.5.
For the variant U35C G39C, the yeast fitness was 0.747.
As for C34U C61G A70U, the figure is ≤ 0.5.
On to C34U C61G A70C, for which the yeast fitness worked out at 0.528.
C34G G50A U59A: the yeast fitness is ≤ 0.5.
On to U35A A37G, for which the yeast fitness is ≤ 0.5.
Turning to C34U C60G, the yeast fitness was determined as 0.716.
Consider C34U C49A G67A, for which the yeast fitness is ≤ 0.5.
As for C34G G50C, the yeast fitness is ≤ 0.5.
Regarding C34G C49A G50A, the yeast fitness was ≤ 0.5.
In the case of C34U A43G U54C, the yeast fitness is ≤ 0.5.
Regarding U35G C49G U64A, the yeast fitness is 0.525.
C34U G58C C61A A69U: the yeast fitness was ≤ 0.5.
U35G C61G: the yeast fitness is ≤ 0.5.
Turning to U35C G48A, the yeast fitness was found to be 0.937.
Regarding U35C A42U C62G, the yeast fitness turned out to be 0.546.
For U35C C60U, the yeast fitness came out at 0.546.
As for U35C U47A C49U, the yeast fitness was 0.603.
For C34G G58C A65U, the yeast fitness is ≤ 0.5.
Then U35C A42C G52C, with ≤ 0.5; and U35C A65G C66U, with 0.675.
On to U35C A42G C55A, for which the yeast fitness was ≤ 0.5.
Then U35C A37U A43C C46U C49U G68A, with ≤ 0.5.
In the case of C34U G58C A70C, the yeast fitness was ≤ 0.5.
Take C34G G51C U53C: the yeast fitness came out at 0.616.
For C34G C49G C61U A69G, the yeast fitness worked out at 0.567.
C34U U53A: the yeast fitness is ≤ 0.5.
U35C A36G G58A G67A: the yeast fitness was ≤ 0.5.
As for C34G G50C G56C, the figure is ≤ 0.5; as for C34G G39A G50C, ≤ 0.5; as for C34U U54C, 0.569.
As for C34U U54G, the figure is 0.612; as for U35C U47A, 0.734; as for C34U G67C, 0.723.
Consider C34G G38C A40U G48C C49G, for which the yeast fitness is ≤ 0.5.
Consider C34G C49G, for which the yeast fitness came to 0.657.
Consider C34U A36G A40U, for which the yeast fitness is ≤ 0.5.
For the variant U35C C60U C66U, the yeast fitness is ≤ 0.5.
Take C34U A45U C66U: the yeast fitness amounted to 0.57.
Turning to C34U C66U, the yeast fitness amounted to 0.555.
With U35A A42G, the yeast fitness was found to be 0.681.
As to C34U U47C A69U, the yeast fitness worked out at 0.506.
Then C34U A69U A70C, with 0.541; and U35C A69U, with 0.949.
As for U35C A69C, the figure is 0.943.
C34U G38A G44C: the yeast fitness was ≤ 0.5.
Then C34U U35C A70C, with ≤ 0.5; and U35A C66U A69U, with ≤ 0.5.
U35A C55A C66A: the yeast fitness is ≤ 0.5.
Then C34U A36G, with 0.696; and C34U A36C, with 0.554; and C34U G50A, with 0.67.
Consider C34U A37U A45U A57G C61U A70G, for which the yeast fitness was ≤ 0.5.
As for U35C U59A, the figure is 0.878; as for U35A C55A, ≤ 0.5; as for U35A C55U, 0.564.
For C34U A36G G41A U47A G58C G63C G67A, the yeast fitness is ≤ 0.5.
Consider U35A A43C C46U, for which the yeast fitness was ≤ 0.5.
Turning to C34U A36G C66A, the yeast fitness is ≤ 0.5.
In the case of C34U U54C A69U, the yeast fitness is ≤ 0.5.
Then C34G G48C C66U, with 0.562.
As to C34U U35A A57C G58A A70U, the yeast fitness amounted to 0.586.
